How the values were obtained:
Type in all cases: functional
[1] = target: RNA-directed RNA polymerase (Hepacivirus hominis) (UniProt O39930); assay: Ratio of steady state kinetic constant and incorporation efficiency for Hepatitis C Virus NS5BRdRp
Outline: (§1)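 HCV NS5B, C-terminal His-tag with 21-residue truncation, 1 µM. Template 5′-AAAAAAAUGC-3′ and [5′-33P]GpC primer each at 20 µM. Buffer 50 mM HEPES pH 7.3, 10 mM DTT, 5 mM MgCl2; 15 min at 30 °C. Substrate varied from Km/2 to 10Km; EDTA quench, denaturing urea-PAGE. Initial velocities fitted to Michaelis-Menten for Km and Vmax; efficiency taken as Vmax/Km.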

[2] = test system: Nc1ncnc2c1ncn2[C@@H]1O[C@H](COP(=O)(O)OP(=O)(O)OP(=O)(O)O)[C@@H](O)[C@H]1O; assay: Steady-state kinetic constant for Hepatitis C Virus NS5BRdRp; conditions: Hepacivirus hominis; outline: as §1
[3] = test system: Nc1ncnc2c1ncn2[C@@H]1O[C@H](COP(=O)(O)OP(=O)(O)OP(=O)(O)O)[C@@H](O)[C@H]1O; assay: Incorporation efficiency for Hepatitis C Virus NS5BRdRp; conditions: Hepacivirus hominis; outline: as §1

Compound | Ratio [1] | Km [2] | Vmax [3]
Nc1ncnc2c1ncn2[C@@H]1O[C@H](CCP(=O)(O)OP(=O)(O)OP(=O)(O)O)[C@@H](O)[C@H]1O | 0.00019 |  | 
RNA-directed RNA polymerase (Hepacivirus hominis), O39930 |  | 133 µM | 0.23 µM/min
Nc1ncnc2c1ncn2[C@@H]1O[C@H](COP(=O)(O)OP(=O)(O)OP(=O)(O)O)[C@@H](O)[C@H]1O | 0.0017 |  | 
Nc1ncnc2c1ncn2[C@@H]1O[C@H](OCP(=O)(O)OP(=O)(O)OP(=O)(O)O)[C@@H](O)[C@H]1O | 1.2e-05 |  | 

— ChEMBL document CHEMBL1143599, “Design, synthesis, and antiviral activity of adenosine 5'-phosphonate analogues as chain terminators against hepatitis C virus” (J Med Chem, 2005)
